Each block holds one molecule with its values, some of them ahead of it.
Legend:
PD-1/PD-L1 interaction = PD-1/PD-L1 interaction (Homo sapiens, UniProt Q9NZQ7); assay: HTRF PD1/PD-L1 binding assay; conditions: IC50 against the PD-1/PD-L1 interaction
PD-L1 mRNA = assay: qPCR of PD-L1 mRNA in MDA-MB-231 cells; assay type: cell-based; conditions: MDA-MB-231, 48 h
MDA-MB-231 cells [1] = assay: Flow cytometry apoptosis analysis; assay type: cell-based; conditions: 48 h
p-AKT1 (Ser473) = assay: Western blot of AKT phosphorylation in MDA-MB-231 cells; assay type: cell-based; conditions: 4 μM, 48 h, MDA-MB-231, Western blot
Summary of the method: (§1)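 MDA-MB-231 cells exposed to test compound at 1, 2 and 4 μM for 48 h. Lysates run on SDS-PAGE and transferred to PVDF. Membranes blocked 2 h in 5% BSA/TBST, then probed overnight at 4 °C with antibodies to AKT, p-AKT, mTOR and p-mTOR (1:1000). Mean ± SEM, n = 3.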

MDA-MB-231 cells [2] = assay: Wound healing assay; assay type: cell-based
MCF-7 = assay: CCK-8 cell viability assay, MCF-7; assay type: cell-based; conditions: Homo sapiens, MCF7, 60 h, read-out: IC50 MCF-7
Summary of the method: (§2)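 Cells grown in DMEM or RPMI-1640 with 10% FBS and 1% penicillin-streptomycin at 37 °C, 5% CO2. Seeded in 96-well plates at densities suited to each line's growth rate and settled 8 h, then exposed 60 h to test compound at 0, 1, 2, 4, 8, 16 and 32 μM from 10 mM DMSO stocks. […] CCK-8 added for 0.5–1 h, OD read at 450 nm, viability normalised to control; mean ± SEM, n = 3.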

HCC827 = assay: CCK-8 cell viability assay, HCC827; assay type: cell-based; conditions: Homo sapiens, HCC827, 60 h, read-out: IC50 HCC827
Summary of the method: as §2

p-mTOR = assay: Western blot of mTOR phosphorylation in MDA-MB-231 cells; assay type: cell-based; conditions: 4 μM, 48 h, MDA-MB-231, Western blot
Summary of the method: as §1

MDA-MB-231 cells [3] = assay: CCK-8 cell viability assay, MDA-MB-231; assay type: cell-based; conditions: Homo sapiens, MDA-MB-231, 60 h, read-out: IC50 MDA-MB-231
Summary of the method: as §2

MRC-5 cells = assay: CCK-8 cell viability assay, normal MRC-5 cells; assay type: cell-based; conditions: for IC50: Homo sapiens, MRC5, 60 h, read-out: IC50 MRC-5
Summary of the method: as §2

PD-L1 = PD-L1 (Homo sapiens, UniProt Q9NZQ7); assay: Western blot of PD-L1 protein expression in MDA-MB-231 cells; assay type: cell-based; conditions: MDA-MB-231, 48 h, 1, 2 and 4 μM
Chain of PD-L1 (Q9NZQ7 19-290): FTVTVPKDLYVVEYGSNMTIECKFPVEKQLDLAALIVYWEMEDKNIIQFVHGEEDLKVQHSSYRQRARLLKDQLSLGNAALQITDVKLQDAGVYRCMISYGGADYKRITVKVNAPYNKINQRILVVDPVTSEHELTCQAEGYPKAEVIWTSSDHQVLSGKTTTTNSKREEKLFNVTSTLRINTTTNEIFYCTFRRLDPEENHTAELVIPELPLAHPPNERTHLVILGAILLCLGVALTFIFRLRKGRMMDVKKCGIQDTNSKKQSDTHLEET
Summary of the method: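 MDA-MB-231 cells treated 48 h with test compound at 1, 2 and 4 μM, BMS202 as positive control; in a further arm, 4 μM with or without GSK-3β inhibitor (40 nM) for 48 h. Lysates separated by SDS-PAGE, transferred to PVDF, blocked 2 h in 5% BSA/TBST, probed overnight at 4 °C with anti-PD-L1 (1:1000). Mean ± SEM, n = 3.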

MDA-MB-231 tumour = assay: MDA-MB-231 tumour-bearing nude mouse model; assay type: in vivo, BALB/c nude mice; conditions: intraperitoneal, every 2 days, nine administrations, nude mice
Summary of the method: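 Female BALB/c nude mice. MDA-MB-231 cells (within 10 passages) in PBS:Matrigel 1:1 at 3 × 10^7 cells/mL, 100 μL injected subcutaneously into the axilla. From about 200 mm3, test compound given intraperitoneally every 2 days in normal saline with 30% PEG400; cyclophosphamide as comparator. Tumour volume by callipers as length × width² × 0.5. Study ended when control tumours reached 1500 mm3. Tumours excised and weighed; inhibition rate from treated versus control tumour weight.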

A549 = assay: CCK-8 cell viability assay, A549; assay type: cell-based; conditions: Homo sapiens, A549, 60 h, read-out: IC50 A549
Summary of the method: as §2

MDA-MB-231 cells [4] = assay: Colony formation assay; assay type: cell-based; conditions: for Clone formation, result in words: positive controls, BMS-202 at 1 µM
Summary of the method: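 MDA-MB-231 seeded at 500 cells/well in 6-well plates, in triplicate. […] Medium renewed every three days. At two weeks: PBS washes, 15 min fixation in 4% paraformaldehyde, 1% crystal violet stain. Colonies of more than 500 cells counted by image analysis; mean ± SEM, n = 3.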

Chain of PD-1/PD-L1 interaction (Q9NZQ7 19-238 limits assumed): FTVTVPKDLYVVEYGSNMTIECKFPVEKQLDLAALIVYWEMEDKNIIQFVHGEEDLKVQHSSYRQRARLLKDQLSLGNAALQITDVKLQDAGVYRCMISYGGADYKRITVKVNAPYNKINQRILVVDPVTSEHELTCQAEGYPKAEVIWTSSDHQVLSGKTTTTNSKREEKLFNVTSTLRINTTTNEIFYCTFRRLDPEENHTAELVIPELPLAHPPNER

Structure (SMILES): COc1c(COc2ccc(CN[C@H](CO)C(=O)O)c(OCc3cncc(C#N)c3)c2)cccc1-c1ccccc1F [13h-1, N-[2–(5-Cyano-pyridin-3-ylmethoxy)-4-(2'-fluoro-2-methoxy-biphenyl-3-ylmethoxy)-benzyl]-D-serine]
- IC50 (MCF-7): 4.81 ± 0.45 µM
- IC50 (HCC827): 6.16 ± 0.76 µM
- IC50 (MDA-MB-231 cells [3]): 4.67 ± 0.79 µM
- IC50 (MRC-5 cells): 9.31 ± 0.16 µM
- IC50 (A549): 7.27 ± 0.71 µM

Structure (SMILES): COc1nc(OCc2cccc(-c3ccccc3)c2C)ccc1CNCCNC(C)=O [BMS-202, reference compound]
- Migration inhibition, result in words (MDA-MB-231 cells [2]; MDA-MB-231, positive control): can hardly inhibit the cancer cells’ migration
- Clone formation, result in words (MDA-MB-231 cells [4]): scarce inhibition activity

Structure (SMILES): CC(=O)O[C@H]1C(=O)[C@@]2(C)[C@H]([C@H](OC(=O)c3ccccc3)[C@]3(O)C[C@H](OC(=O)[C@H](O)[C@@H](NC(=O)c4ccccc4)c4ccccc4)C(C)=C1C3(C)C)[C@]1(OC(C)=O)CO[C@@H]1C[C@@H]2O [paclitaxel, reference compound]
- Tumour cell apoptosis (MDA-MB-231 cells [1]; 1 μM): approximately 60%
- Clone formation, result in words (MDA-MB-231 cells [4]): Few colonies can be observed

Second part, led by results:

- IC50 (PD-1/PD-L1 interaction): < 1000 nM
Structure (SMILES): N#Cc1cccc(COc2cc(OCc3cccc(-c4cc(F)ccc4F)c3F)ccc2CNCCO)c1 [7b-2, 3-[2-[(2-Hydroxy-ethylamino)-methyl]-5-(2,2',5'-trifluoro-biphenyl-3-ylmethoxy)-phenoxymethyl]-benzonitrile]

- IC50 (PD-1/PD-L1 interaction): < 1000 nM
Structure (SMILES): N#Cc1cncc(COc2cc(OCc3cccc(-c4cc(F)ccc4F)c3F)ccc2CNCCO)c1 [7b-4, 5-[2-[(2-Hydroxy-ethylamino)-methyl]-5-(2,2',5'-trifluoro-biphenyl-3-ylmethoxy)-phenoxymethyl]-nicotinonitrile]

- IC50 (MCF-7): 4.71 ± 0.44 µM
- IC50 (HCC827): 3.24 ± 0.09 µM
- IC50 (MDA-MB-231 cells [3]): 2.68 ± 0.27 µM
- PD-L1 protein expression, result in words (PD-L1): down-regulated
- IC50 (A549): 7.79 ± 0.69 µM
Structure (SMILES): Cc1c(COc2ccc(CNCCN)c(OCc3ccccc3)c2)cccc1-c1ccccc1F [12j-4, N^1-[2-Benzyloxy-4-(2'-fluoro-2-methyl-biphenyl-3-ylmethoxy)-benzyl]-ethane-1,2-diamine]
- PD-L1 mRNA, result in words (PD-L1 mRNA): decreased
- Apoptotic ratio (MDA-MB-231 cells [1]; 4 μM): exceeded 40.42%
- Inhibition rate of AKT type I phosphorylated form expression (p-AKT1 (Ser473)): 90%
- inhibition at 1 µM (MDA-MB-231 cells [2]; Homo sapiens, MDA-MB-231, read-out: Migration inhibition rate): 50%
- Inhibition rate of phosphorylated mTOR expression (p-mTOR): 40%
- IC50 (MRC-5 cells): 10.3 ± 0.12 µM
- IC50 against MRC-5 cells relative to IC50 against MDA-MB-231 cells (MRC-5 cells; selectivity normal vs cancer cells): 3.83 fold
- Tumour inhibition rate (MDA-MB-231 tumour; 10 mg/kg): 39.04%
- Tumour inhibition rate (MDA-MB-231 tumour; 20 mg/kg): 62.54%
- MDA-MB-231 cells' proliferation rate (clone formation) (MDA-MB-231 cells [4]; 1 µM, treated 24 h, colonies after two weeks): 40%

- IC50 (MCF-7): 5.52 ± 0.57 µM
- IC50 (HCC827): 5.65 ± 0.56 µM
- IC50 (MDA-MB-231 cells [3]): 4.96 ± 0.82 µM
- IC50 (A549): 13.5 ± 0.86 µM
Structure (SMILES): COc1c(COc2cc(OCc3cccc(C#N)c3)c(CNCCO)cc2Cl)cccc1-c1ccccc1F [13h-3, 3-{4-Chloro-5–(2'-fluoro-2-methoxy-biphenyl-3-ylmethoxy)-2-[(2-hydroxy-ethylamino)-methyl]-phenoxymethyl}-benzonitrile]
- IC50 (MRC-5 cells): 11.1 ± 0.2 µM

Reference: article PMC10348038 (Journal of Enzyme Inhibition and Medicinal Chemistry, 2023)
